# According to PubChem BioAssay AID1800 (The Scripps Research Institute Molecular Screening Center, 2009):
# Out of some 290,000 compounds screened, about 1,600 (0.55%) were called active. This is one part of a sample in which actives are shown more often than they occur.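 Rule for the calls: active = inhibition above the mean of all tested compounds plus 3 SD, set per campaign (cut at about 35% in these data); inactive = the rest.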
# System: Hepatitis C virus NS3 helicase
# Assay: inhibitors of HCV NS3 helicase, primary screen, biochemical, Cy5 molecular beacon fluorescence (AID 1800);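 note: 0% = DMSO wells and 100% = thioflavine S control wells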
# Settings: NS3 helicase DNA unwinding, at 10.9 µM, hits give high values
# How it was run: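 Test system: hepatitis C virus NS3 helicase domain fragment enzyme. Also added: annealed dual-labelled DNA beacon duplex, ATP-started. Timing: 60 min unwinding reaction at 25 °C after ATP addition. Technique: Cy5 fluorescence. Measure: % inhibition of unwinding.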
row,SMILES,inhibition
1,CN(C)CCN(CC1CCCN(Cc2ccccc2F)C1)C(=O)Cc1ccc(F)c(F)c1 (stereo not given),-18.8% (inactive)
2,O=C(CN1CCCC1=O)NCCc1ccccc1,0.89% (inactive)
3,Cc1ccc(S(=O)(=O)N(C)c2ccc(C(=O)NCC3(N(C)C)CCCCC3)cc2)cc1,-37.1% (inactive)
4,CC(C)n1c(=O)c(C=Nc2ccc(Br)cc2)c(O)n(Cc2ccco2)c1=O,45.5% (active)
5,Cc1ccc(C2CN(C)CC2C(=O)c2ccc(F)cc2)cc1 (stereo not given),-2.19% (inactive)
6,CC(C)(C)c1ccc(CN2C(=O)CN=C(c3ccccc3)c3ccccc32)cc1,14.7% (inactive)
7,COc1cc2nc(N3CCN(C(=O)[C@@H]4CCCO4)CC3)nc(N)c2cc1OC,-0.76% (inactive)
8,Cc1cc(C)cc(NC(=S)NC2CC3CCCC(C2)N3Cc2cccs2)c1 (stereo not given),-48.3% (inactive)
9,CCN(CC)C(=O)Oc1ccc(NC(=O)N2CCOCC2)cc1,4.52% (inactive)
10,CN(C)CCCN=Cc1c(O)n(Cc2ccco2)c(=O)[nH]c1=O,16.9% (inactive)
11,CC1(C)Cc2c(C#N)c(N3CCNCC3)nc(-c3ccco3)c2CS1,-44.9% (inactive)
12,COc1ccc(N2C(=O)/C(=C/c3ccco3)C(=O)NC2=S)cc1,58.9% (active)
13,COc1ccc(CN2C(=O)NC(=O)/C(=C\c3ccc(OC)c(OC)c3OC)C2=O)cc1,21.5% (inactive)
14,O=C1CC(=O)N(Cc2ccccc2)C(=O)N1CCCCCCN1C(=O)CC(=O)N(Cc2ccccc2)C1=O,41.5% (active)
15,COc1cccc(N2C(=O)NC(=O)/C(=C\c3cn(C)c4ccccc34)C2=O)c1,-1.98% (inactive)
